Assay results: ChEMBL document CHEMBL1275449, “Potent in vitro antifungal activities of naturally occurring acetylenic acids” (Antimicrob Agents Chemother, 2008)
pIC50: −log10 of the molar value. The source made the active and inactive calls.

Assays:
[1] = system: Trichophyton mentagrophytes; experiment: Antifungal activity against Trichophyton mentagrophytes ATCC MYA-4439 at 542.7 uM after 5 days by CLSI method; format: functional, organism-based
Candida albicans [2] = experiment: Antifungal activity against Candida albicans assessed as inhibition of morphogenesis at 10 uM; format: functional, organism-based
[3] = system: Trichophyton mentagrophytes; experiment: Antifungal activity against Trichophyton mentagrophytes ATCC MYA-4439 by CLSI method; format: functional, organism-based
Procedure, shortened: (§1)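 Growth scraped from 1- to 6-week-old potato dextrose slants and filtered through Miracloth. Diluted in 5% Alamar blue-RPMI 1640 (MOPS pH 7.0) to 2.7 × 10⁴ CFU/ml. Eleven twofold dilutions in duplicate. Fluorescence at 544 nm excitation/590 nm emission read before and after 35°C, 5 days. IC50 fitted from percent growth. MIC taken as no detectable growth; MFC from clear or blue wells plated on PD agar.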

Candida albicans [4] = experiment: Antifungal activity against Candida albicans ATCC 200955 at 542.7 uM after 48 hrs by CLSI method; format: functional, organism-based
Procedure, shortened: (§2)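 Candida inocula came from 24–72-h SD agar colonies suspended in saline. They were diluted by OD630 standard curve into RPMI 1640 (0.2% dextrose, 0.03% glutamine, 0.165 M MOPS, pH 7.0) to 1.5 × 10³ CFU/ml. Compounds were run as 11 twofold dilutions in 20% DMSO-saline, in duplicate, at 35°C for 48 h, with OD530 read before and after. Percent growth at the top concentration, IC50, MIC, and MFC (SD agar plating) were derived.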

Candida parapsilosis [5] = experiment: Antifungal activity against Candida parapsilosis ATCC 22019 after 48 hrs by CLSI method; format: functional, organism-based; conditions: Lodderomyces parapsilosis, ATCC 22019, 48 h
Procedure, shortened: (§3)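 Yeast suspensions made from 3-5 colonies off 24-72 h SD agar plates in saline. They were diluted by OD630 standard curve in RPMI 1640 (0.2% dextrose, 0.03% glutamine, 0.165 M MOPS, pH 7.0) to 1.5 × 10³ CFU/ml. Twofold dilutions (11 concentrations, 20% DMSO-saline) run in duplicate. OD530 read before and after 35°C, 48 h. Line values are top test concentrations; no-growth endpoints give MIC/MFC.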

Candida albicans [6] = experiment: Antifungal activity against Candida albicans ATCC 90028 at 542.7 uM after 48 hrs by CLSI method; format: functional, organism-based; procedure, shortened: as §2
[7] = system: Trichophyton mentagrophytes; experiment: Antifungal activity against Trichophyton mentagrophytes ATCC 9533 at 542.7 uM after 5 days by CLSI method; format: functional, organism-based
[8] = system: Trichophyton mentagrophytes; experiment: Antifungal activity against Trichophyton mentagrophytes ATCC 9533 by CLSI method; format: functional, organism-based; procedure, shortened: as §1
Trichophyton rubrum [9] = experiment: Antifungal activity against Trichophyton rubrum ATCC MYA-4438 by CLSI method; format: functional, organism-based; procedure, shortened: as §1
Candida tropicalis [10] = experiment: Antifungal activity against Candida tropicalis ATCC 750 after 48 hrs by CLSI method; format: functional, organism-based; conditions: ATCC 750, 48 h; procedure, shortened: as §3
Pichia kudriavzevii [11] = experiment: Antifungal activity against Candida krusei ATCC 6258 at 542.7 uM after 48 hrs by CLSI method; format: functional, organism-based; procedure, shortened: as §3
Pichia kudriavzevii [12] = experiment: Antifungal activity against Candida krusei ATCC 6258 after 48 hrs by CLSI method; format: functional, organism-based; conditions: ATCC 6258, 48 h; procedure, shortened: as §2
Aspergillus niger [13] = experiment: Antifungal activity against Aspergillus niger ATCC 16404 after 48 h by CLSI method; conditions: ATCC 16404, 48 h
Aspergillus niger [14] = experiment: Antifungal activity against Aspergillus niger ATCC 16404 at 542.7 uM after 48 hrs by CLSI method; format: functional, organism-based
Candida albicans [15] = experiment: Antifungal activity against Candida albicans ATCC 60193 at 542.7 uM after 48 hrs by CLSI method; format: functional, organism-based; procedure, shortened: as §2
Candida albicans [16] = experiment: Antifungal activity against Fluconazole resistant Candida albicans isolate 1 at 542.7 uM after 48 hrs by CLSI method; format: functional, organism-based
Procedure, shortened: (§4)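 Candida in CLSI broth microdilution. Saline colony suspension set to 1.5 × 10³ CFU/ml (final) in MOPS-buffered RPMI 1640, pH 7.0. Test agent given as twofold serial dilutions in 20% DMSO-saline, duplicate wells. 35°C for 48 h. Growth read as OD530 before and after incubation. Percent inhibition scored at the highest test concentration.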

Trichophyton rubrum [17] = experiment: Antifungal activity against Trichophyton rubrum ATCC 10218 by CLSI method; format: functional, organism-based; procedure, shortened: as §1
Candida albicans [18] = experiment: Antifungal activity against Fluconazole resistant Candida albicans clinical isolate 17 after 48 hrs by CLSI method; format: functional, organism-based
Procedure, shortened: (§5)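 CLSI broth microdilution. Colonies from 24–72 h SD agar suspended in saline and sized by OD630 standard curve. Inoculum 1.5 × 10³ CFU/ml (final) in RPMI 1640 (0.2% dextrose, 0.03% glutamine, 0.165 M MOPS, pH 7.0). Twofold dilutions (11 levels) from 20% DMSO-saline, in duplicate. 35°C for 48 h, OD530 read before and after. IC50 fitted from % growth. MIC: no detectable growth. MFC: subculture onto SD agar.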

Candida albicans [19] = experiment: Antifungal activity against Candida albicans ATCC 32354 at 542.7 uM after 48 hrs by CLSI method; format: functional, organism-based; procedure, shortened: as §2
Aspergillus fumigatus [20] = experiment: Antifungal activity against Aspergillus fumigatus ATCC 204305 at 542.7 uM after 48 hrs by CLSI method; format: functional, organism-based
Candida albicans [21] = experiment: Antifungal activity against Candida albicans ATCC 14053 at 542.7 uM after 48 hrs by CLSI method; format: functional, organism-based
Trichophyton rubrum [22] = experiment: Antifungal activity against Trichophyton rubrum ATCC MYA-4438 at 542.7 uM after 5 days by CLSI method; format: functional, organism-based
Candida albicans [23] = experiment: Antifungal activity against Candida albicans ATCC 60193 after 48 hrs by CLSI method; format: functional, organism-based; conditions: ATCC 60193, 48 h; procedure, shortened: as §5
Candida tropicalis [24] = experiment: Antifungal activity against Candida tropicalis ATCC 750 at 542.7 uM after 48 hrs by CLSI method; format: functional, organism-based; procedure, shortened: as §3
Candida parapsilosis [25] = experiment: Antifungal activity against Candida parapsilosis ATCC 22019 at 542.7 uM after 48 hrs by CLSI method; format: functional, organism-based; procedure, shortened: as §3
Aspergillus fumigatus [26] = experiment: Antifungal activity against Aspergillus fumigatus ATCC 90906 at 542.7 uM after 48 hrs by CLSI method; format: functional, organism-based
Cryptococcus neoformans [27] = experiment: Antifungal activity against Cryptococcus neoformans ATCC 66031 after 72 hrs by CLSI method; format: functional, organism-based; conditions: ATCC 66031, 72 h
Procedure, shortened: (§6)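 SD broth replaced RPMI because growth in RPMI was poor; other CLSI conditions were kept. Inoculum was 1.5 × 10³ CFU/ml from colonies on SD agar, checked by plating. Twofold serial dilutions (11 concentrations) in 20% DMSO-saline were tested in duplicate. OD530 was read before and after incubation at 35°C for 72 h. Percent growth gave IC50; the MIC is the lowest concentration with no detectable growth.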

Candida albicans [28] = experiment: Antifungal activity against Candida albicans assessed as inhibition of growth at 100 uM; format: functional, organism-based
Candida albicans [29] = experiment: Antifungal activity against Candida albicans ATCC 200955 after 48 hrs by CLSI method; format: functional, organism-based; conditions: ATCC 200955, 48 h; procedure, shortened: as §5
Trichophyton rubrum [30] = experiment: Antifungal activity against Trichophyton rubrum ATCC 10218 at 542.7 uM after 5 days by CLSI method; format: functional, organism-based
Candida albicans [31] = experiment: Antifungal activity against Candida albicans ATCC 14053 after 48 hrs by CLSI method; format: functional, organism-based; conditions: ATCC 14053, 48 h; procedure, shortened: as §5
Nakaseomyces glabratus = experiment: Antifungal activity against Candida glabrata ATCC 90030 at 542.7 uM after 48 hrs by CLSI method; format: functional, organism-based; procedure, shortened: as §2
Candida albicans [32] = experiment: Antifungal activity against Fluconazole resistant Candida albicans clinical isolate 1 after 48 hrs by CLSI method; format: functional, organism-based; procedure, shortened: as §5
Cryptococcus neoformans [33] = experiment: Antifungal activity against Cryptococcus neoformans ATCC 90113 after 72 hrs by CLSI method; format: functional, organism-based; conditions: ATCC 90113, 72 h; procedure, shortened: as §6
Candida albicans [34] = experiment: Antifungal activity against Fluconazole resistant Candida albicans isolate 17 at 542.7 uM after 48 hrs by CLSI method; format: functional, organism-based; procedure, shortened: as §4
Aspergillus flavus = experiment: Antifungal activity against Aspergillus flavus ATCC 204304 at 542.7 uM after 48 hrs by CLSI method; format: functional, organism-based
Candida albicans [35] = experiment: Antifungal activity against Candida albicans ATCC 32354 after 48 hrs by CLSI method; format: functional, organism-based; conditions: ATCC 32354, 48 h; procedure, shortened: as §5

C=CCCCCCCCCC(=O)O [UNDECYLENIC ACID]
3.38: pIC50 (Aspergillus niger [13])
543 µM: MIC [3] | MIC [8] | MIC (Trichophyton rubrum [9]) | MIC (Trichophyton rubrum [17]) | MFC (Cryptococcus neoformans [33])
active: inhibition (Candida albicans [2])
136 µM: MIC (Cryptococcus neoformans [27])
< 3.27: pIC50 (Candida parapsilosis [5]) | pIC50 (Candida tropicalis [10]) | pIC50 (Pichia kudriavzevii [12]) | pIC50 (Candida albicans [18]) | pIC50 (Candida albicans [23]) | pIC50 (Candida albicans [29]) | pIC50 (Candida albicans [31]) | pIC50 (Candida albicans [32]) | pIC50 (Candida albicans [35])
3.95: pIC50 (Trichophyton rubrum [9])
inactive: Activity [1] | Activity (Candida albicans [4]) | Activity (Candida albicans [6]) | Activity [7] | Activity (Pichia kudriavzevii [11]) | Activity (Aspergillus niger [14]) | Activity (Candida albicans [15]) | Activity (Candida albicans [16]) | Activity (Candida albicans [19]) | Activity (Aspergillus fumigatus [20]) | Activity (Candida albicans [21]) | Activity (Trichophyton rubrum [22]) | Activity (Candida tropicalis [24]) | Activity (Candida parapsilosis [25]) | Activity (Aspergillus fumigatus [26]) | inhibition (Candida albicans [28]) | Activity (Trichophyton rubrum [30]) | Activity (Nakaseomyces glabratus) | Activity (Candida albicans [34]) | Activity (Aspergillus flavus)
3.55: pIC50 [8]
271 µM: MFC (Cryptococcus neoformans [27]) | MIC (Cryptococcus neoformans [33])
4.60: pIC50 (Cryptococcus neoformans [33])
3.57: pIC50 (Trichophyton rubrum [17])
5.57: pIC50 (Cryptococcus neoformans [27])
3.42: pIC50 [3]
